One assay relates to MCF-7 cell line. As to the kind of experiment: MTT antiproliferative test, MCF-7. As to conditions: Homo sapiens, MCF7, read-out: IC50 (n = 3), antiproliferative effect vs MCF-7. The assay is classed as cell-based. (Tetrazolium assays rely on reduction of a dye to a coloured formazan, in cell work by metabolically active cells.)
A further assay deals with A549 cell line. As to the kind of experiment: MTT antiproliferative test, A549. Format: cell-based. To be noted: Homo sapiens, A549, read-out: IC50 (n = 3), antiproliferative effect vs A549.
The next assay addresses EGFR^WT (Homo sapiens, UniProt P00533). As to the kind of experiment: HTRF kinase inhibitory assay, EGFR^WT. Format: biochemical. (TR-FRET usually uses a lanthanide donor and a delayed reading to cut background.)
Another assay concerns the target EGFR^T790M (Homo sapiens, UniProt P00533, T790M). As to the kind of experiment: biochemical. The assay is classed as biochemical.
Assay [1] can be described thus: Antioxidant activity by ABTS method. As to conditions: absorbance at 734 nm. In a few lines: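 ABTS radical cation was generated by mixing ammonium peroxodisulfate (65 mmol/dm3) with ABTS in phosphate buffer pH 7.4 and leaving it overnight. The stock was diluted in phosphate buffer pH 7.4 and A734 was read. Test compound was added after 1 min, mixed, and A734 was re-read. Results are expressed as trolox equivalents from a linear trolox calibration (absorbance decrease vs concentration).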

Consider four compounds from article PMC9753534 (ACS Omega, 2022).

Broadly, the IC50 is the concentration that gives 50% inhibition. Take `N#Cc1sc2sc(C#N)c(N)c2c1N` [Compound 1, 3,4-diaminothieno[2,3-b]thiophene-2,5-dicarbonitrile]: the IC50 came out at 8.57 ± 0.31 µM in the assay with MCF-7 cell line, 5.09 ± 0.15 µM in the assay with A549 cell line, 0.29 ± 0.05 µM against EGFR^WT and 7.89 ± 0.31 µM at EGFR^T790M. Besides, the “times the activity of gefitinib vs EGFR^T790M” value at EGFR^T790M (ratio of IC50 vs gefitinib) was 2.71 times.

`N=c1c2sc3sc4c(=N)n(-c5ccccc5)c(=O)[nH]c4c3c2[nH]c(=O)n1-c1ccccc1` [Compound 5, 1,8-Diimino-2,7-diphenyl-1,4,7,8-tetrahydro-2H,5H-9,10-dithia-2,4,5,7-tetraaza-indeno[1,2-a]indene-3,6-dione]: the IC50 in the assay with MCF-7 cell line came out at 17.3 ± 0.71 µM; in the assay with A549 cell line, 7.54 ± 0.32 µM; at EGFR^WT it was 2.02 ± 0.12 µM; at EGFR^T790M, 15.1 ± 0.51 µM. Also, the “radical scavenging activity (ABTS)” value in assay [1] came out at 70%.

On to `Nc1c(-c2nnn[nH]2)sc2sc(-c3nnn[nH]3)c(N)c12` [Compound 7, 2,5-Di(1H-tetrazol-5-yl)thieno[2,3-b]thiophene-3,4-diamine], for which the IC50 in the assay with MCF-7 cell line worked out at 17.3 ± 0.71 µM; in the assay on A549 cell line it was 8.27 ± 0.16 µM; at EGFR^WT, 3.27 ± 0.16 µM; on EGFR^T790M, 16.3 ± 0.61 µM.

Regarding `C#Cc1cccc(Nc2ncnc3cc(OCCOC)c(OCCOC)cc23)c1` [erlotinib, reference compound], the IC50 in the assay with MCF-7 cell line amounted to 21.8 ± 1.85 µM; in the assay on A549 cell line, 19.3 ± 1.85 µM.
